The target of assay [1] is T1, Peroxisome proliferator-activated receptor gamma (Homo sapiens, UniProt P37231).
T1 sequence (P37231 whole entry): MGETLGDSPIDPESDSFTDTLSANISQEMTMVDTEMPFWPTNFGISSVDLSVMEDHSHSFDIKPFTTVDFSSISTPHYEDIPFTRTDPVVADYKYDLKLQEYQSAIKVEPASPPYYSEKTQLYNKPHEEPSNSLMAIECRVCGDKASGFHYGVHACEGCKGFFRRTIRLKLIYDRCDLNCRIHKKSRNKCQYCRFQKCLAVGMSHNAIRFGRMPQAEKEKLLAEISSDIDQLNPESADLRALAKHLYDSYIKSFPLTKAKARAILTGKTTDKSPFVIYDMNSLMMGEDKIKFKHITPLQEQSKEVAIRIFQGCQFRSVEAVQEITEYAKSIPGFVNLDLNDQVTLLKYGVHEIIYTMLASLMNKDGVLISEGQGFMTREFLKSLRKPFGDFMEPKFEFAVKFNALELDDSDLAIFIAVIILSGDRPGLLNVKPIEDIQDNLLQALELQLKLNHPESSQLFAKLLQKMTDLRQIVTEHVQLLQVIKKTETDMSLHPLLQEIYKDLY
It counts as functional, cell-based, CV-1.

For assay [2], the target named is T2, Peroxisome proliferator-activated receptor alpha (Homo sapiens, UniProt Q07869).
T2 sequence (Q07869 whole entry): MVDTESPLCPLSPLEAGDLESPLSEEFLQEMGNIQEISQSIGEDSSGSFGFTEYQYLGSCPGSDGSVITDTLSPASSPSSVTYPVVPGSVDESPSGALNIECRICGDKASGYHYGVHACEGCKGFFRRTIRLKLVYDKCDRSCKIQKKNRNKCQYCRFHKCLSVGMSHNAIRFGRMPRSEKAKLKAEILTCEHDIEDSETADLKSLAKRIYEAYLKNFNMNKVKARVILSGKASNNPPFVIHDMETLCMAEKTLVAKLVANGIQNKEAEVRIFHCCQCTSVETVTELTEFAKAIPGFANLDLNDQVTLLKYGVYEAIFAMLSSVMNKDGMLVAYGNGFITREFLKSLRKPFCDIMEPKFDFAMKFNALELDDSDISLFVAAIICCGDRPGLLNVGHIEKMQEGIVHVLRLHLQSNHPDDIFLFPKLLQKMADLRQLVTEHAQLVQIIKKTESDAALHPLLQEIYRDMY
In words: Agonist activity at human PPARalpha-LBD expressed in CV1 cells co-transfected with Gal4 after 40 hrs by luciferase based transactivation assay. The class given is functional, cell-based, CV-1.

Assay [3] deals with T3, Peroxisome proliferator-activated receptor delta (Homo sapiens, UniProt Q03181).
T3 sequence (Q03181 whole entry): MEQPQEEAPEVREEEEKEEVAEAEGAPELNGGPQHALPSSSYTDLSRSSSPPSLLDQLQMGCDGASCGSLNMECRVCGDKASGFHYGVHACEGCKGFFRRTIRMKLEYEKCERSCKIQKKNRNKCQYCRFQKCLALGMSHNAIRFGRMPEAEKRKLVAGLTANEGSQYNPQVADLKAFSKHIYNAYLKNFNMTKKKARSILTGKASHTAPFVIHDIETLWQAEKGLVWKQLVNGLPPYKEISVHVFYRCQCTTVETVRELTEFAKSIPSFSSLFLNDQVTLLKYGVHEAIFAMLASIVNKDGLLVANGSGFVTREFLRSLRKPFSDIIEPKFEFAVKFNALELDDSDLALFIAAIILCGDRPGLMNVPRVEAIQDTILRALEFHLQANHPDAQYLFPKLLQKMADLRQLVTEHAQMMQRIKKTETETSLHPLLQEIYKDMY
In words: Agonist activity at human PPARdelta-LBD expressed in CV1 cells co-transfected with Gal4 after 40 hrs by luciferase based transactivation assay. It counts as functional, cell-based, CV-1.

Assay [4] is filed under the species Rattus norvegicus. Briefly: Induction of oligodendrocyte precursor cell differentiation isolated from Wistar rat fetal brain cortex at 0.1 uM after 3 days by anti O1-antibody immunostaining method. It counts as functional.
The species entered for assay [5] is Rattus norvegicus. Briefly: Induction of oligodendrocyte precursor cell differentiation isolated from Wistar rat fetal brain cortex at 0.03 uM after 3 days by anti O1-antibody immunostaining method. The class given is functional.
The species entered for assay [6] is Rattus norvegicus. Briefly: Induction of oligodendrocyte precursor cell differentiation isolated from Wistar rat fetal brain cortex at 0.01 uM after 3 days by anti O1-antibody immunostaining method. The class given is functional. In a few lines: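 Primary mixed cultures from fetal Wistar rat cortex, with OPCs enriched on a Percoll gradient. Cells seeded at 1 × 10⁴/cover glass and cultured 4 days at 37 °C, 5% CO₂, then exposed to compound in DMSO (0.01% final) for 3 days; vehicle control 0.01% DMSO. Anti-O1 immunostaining, random images; stained area measured and given relative to control mean (100%).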

SMILES strings stand for the structures. Active and inactive are the calls of the source. The calls are words filed in the database; no cut-off is given here. Some results are limits rather than exact numbers.

Turning to `CC(C)(Oc1ccc2c(CCc3nc(-c4ccccc4Cl)oc3C(C)(C)C)noc2c1)C(=O)O`, the EC50 in assay [1], in assay [2] and in assay [3] was greater than 10 µM each time.
`COc1ccc(CC2SC(=O)NC2=O)cc1C(=O)NCc1ccc(C(F)(F)F)cc1` (centres undefined): the outcome in the assay filed under Rattus norvegicus [4] was inactive. This molecule had an EC50 in assay [3] greater than 10 µM.
Consider `CC(C)c1oc(-c2ccc(Cl)cc2Cl)nc1CCc1noc2cc(OC(C)(C)C(=O)O)ccc12`, for which the figures for the EC50 in assay [1], in assay [2] and in assay [3] were 26.3 µM, 8.6 µM and 0.1 µM, respectively.
Taken in the same sequence, the figures for `CC(C)c1oc(-c2c(Cl)cccc2Cl)nc1CCc1noc2cc(OC(C)(C)C(=O)O)ccc12` were greater than 10 µM, greater than 10 µM and greater than 10 µM.
Take `Cc1cc2c(CCc3nc(-c4ccc(Cl)cc4Cl)oc3C(C)C)noc2cc1OCC(=O)O`: in the assay listed under Rattus norvegicus [4], the result was Active.
In the case of `Cc1oc(-c2ccccc2)nc1CCc1noc2cc(OC(C)(C)C(=O)O)ccc12`, the EC50 was 20.8 µM in assay [1], 12.9 µM in assay [2] and 14.9 µM in assay [3].
Taken in the same sequence, the figures for `CC(C)c1oc(-c2ccc(C(C)(C)C)cc2)nc1CCc1noc2cc(OC(C)(C)C(=O)O)ccc12` were 1 µM, 2.9 µM and 1.2 µM.
Taken in the same sequence, the figures for `CCCCCCc1oc(-c2ccccc2Cl)nc1CCc1noc2cc(OC(C)(C)C(=O)O)ccc12` were 5.9 µM, 2.3 µM and 2 µM.
For the molecule `Cc1cc(SCc2sc(-c3ccc(C(F)(F)F)cc3)nc2C)ccc1OCC(=O)O`, the result in the assay listed under Rattus norvegicus [5], in the assay filed under Rattus norvegicus [4] and in the assay listed under Rattus norvegicus [6] was Active.
Take `CC(C)c1nc(-c2ccc(C(F)(F)F)cc2)sc1CCc1noc2cc(OC(C)(C)C(=O)O)ccc12`: the concentration giving a half-maximal response (EC50) is 5.1 µM in assay [1], 0.83 µM in assay [2] and 0.021 µM in assay [3].
On to `Cc1cc2c(CCc3sc(-c4ccc(C(F)(F)F)cc4)nc3C(C)C)noc2cc1OC(C)(C)C(=O)O`, for which the outcome in the assay listed under Rattus norvegicus [5], in the assay listed under Rattus norvegicus [4] and in the assay listed under Rattus norvegicus [6] was Active. Moreover, the values for the EC50 in assay [1], in assay [2] and in assay [3] were 0.91 µM, 0.2 µM and 0.011 µM, respectively.
For the molecule `CCCc1oc(-c2ccccc2Cl)nc1CCc1noc2cc(OC(C)(C)C(=O)O)ccc12`, the EC50 came to 26.4 µM in assay [1], 13.9 µM in assay [2] and 5.4 µM in assay [3].
Taken in the same sequence, the figures for `CC(C)c1oc(-c2ccccc2Cl)nc1CCc1noc2cc(OC(C)(C)C(=O)O)ccc12` were 31.1 µM, 34.1 µM and 1.3 µM.
Taken in the same sequence, the figures for `CCCc1oc(-c2ccccc2)nc1CCc1noc2cc(OC(C)(C)C(=O)O)ccc12` were 19.1 µM, 13.2 µM and 9.8 µM.
For the molecule `CC(C)c1oc(-c2ccccc2C(F)(F)F)nc1CCc1noc2cc(OC(C)(C)C(=O)O)ccc12`, the concentration for a half-maximal effect (EC50) in assay [1], in assay [2] and in assay [3] was greater than 10 µM in each case.
In the case of `CC(C)c1oc(-c2ccccc2O)nc1CCc1noc2cc(OC(C)(C)C(=O)O)ccc12`, the EC50 turned out to be 14.6 µM in assay [1], 10.4 µM in assay [2] and 0.9 µM in assay [3].
For `CCc1oc(-c2ccccc2)nc1CCc1noc2cc(OC(C)(C)C(=O)O)ccc12`, in that order: 25.1 µM, 14.7 µM and 6.7 µM.
For `CCCCc1ccc(-c2nc(CCc3noc4cc(OC(C)(C)C(=O)O)ccc34)c(C(C)C)o2)cc1`, in that order: 2.6 µM, 3.3 µM and 0.7 µM.

One may read the EC50 as the concentration giving half of the maximal effect.
